Key:
Type in all cases: functional
[1] = system: SN12C; assay: Growth inhibition of human SN12C cells after 48 hrs
In short: (§1)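 NCI 60-line screen: cells in RPMI 1640 with 5% FBS and 2 mM L-glutamine, plated at 5000–40000 cells/well, grown 24 h (37 °C, 5% CO₂), then exposed to five 10-fold or ½-log dilutions (DMSO stock) for 48 h. Fixed with TCA (final 10% for adherent cells, 16% for suspension cells), then SRB stained with absorbance at 515 nm. GI50 from percentage growth relative to time-zero and control wells.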

[2] = system: SK-MEL-5; assay: Growth inhibition of human SK-MEL5 cells after 48 hrs; conditions: SK-MEL-5, 48 h
In short: (§2)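 NCI ~60-line screen. Cells were grown in RPMI 1640 with 5% FBS and 2 mM L-glutamine and plated at 5000–40000 cells/well. After a 24 h preincubation, five drug concentrations from DMSO stocks were added for 48 h at 37 °C. Cells were TCA-fixed, stained with SRB and read at 515 nm. GI50 was taken from time-zero and control absorbances and reported as pGI50.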

[3] = system: COLO 205; assay: Growth inhibition of human COLO205 cells after 48 hrs; conditions: COLO 205, 48 h; in short: as §2
[4] = system: U-251; assay: Growth inhibition of human U251 cells after 48 hrs; conditions: U-251, 48 h; in short: as §1
[5] = system: OVCAR-5; assay: Growth inhibition of human OVCAR5 cells after 48 hrs; conditions: OVCAR-5, 48 h; in short: as §2
[6] = system: NCI/ADR-RES; assay: Growth inhibition of human NCI/ADR-RES cells after 48 hrs; in short: as §2
[7] = system: UACC-62; assay: Growth inhibition of human UACC62 cells after 48 hrs; conditions: UACC-62, 48 h; in short: as §1
[8] = system: KM12; assay: Growth inhibition of human KM12 cells after 48 hrs; conditions: KM12, 48 h; in short: as §2
[9] = system: SK-OV-3; assay: Growth inhibition of human SKOV3 cells after 48 hrs; conditions: SK-OV-3, 48 h; in short: as §1
[10] = system: EKVX; assay: Growth inhibition of human EKVX cells after 48 hrs; in short: as §2
[11] = system: K562; assay: Growth inhibition of human K562 cells after 48 hrs; conditions: K562, 48 h; in short: as §2
[12] = system: SNB-19; assay: Growth inhibition of human SNB19 cells after 48 hrs; conditions: SNB-19, 48 h; in short: as §1
[13] = system: OVCAR-4; assay: Growth inhibition of human OVCAR4 cells after 48 hrs; conditions: OVCAR-4, 48 h; in short: as §2
[14] = system: SF-295; assay: Growth inhibition of human SF295 cells after 48 hrs; conditions: SF-295, 48 h; in short: as §2
[15] = system: SW-620; assay: Growth inhibition of human SW620 cells after 48 hrs; conditions: SW-620, 48 h; in short: as §1
[16] = system: MOLT-4; assay: Growth inhibition of human MOLT4 cells after 48 hrs; conditions: MOLT-4, 48 h; in short: as §2
[17] = system: OVCAR-3; assay: Growth inhibition of human OVCAR-3 cells after 48 hrs; conditions: OVCAR-3, 48 h; in short: as §2
[18] = system: MDA-MB-231; assay: Growth inhibition of human MDA-MB-231 cells after 48 hrs; conditions: MDA-MB-231, 48 h; in short: as §2
[19] = system: ACHN; assay: Growth inhibition of human ACHN cells after 48 hrs; in short: as §2
[20] = system: A498; assay: Growth inhibition of human A498 cells after 48 hrs; conditions: A498, 48 h; in short: as §2
[21] = system: RXF 393; assay: Growth inhibition of human RXF393 cells after 48 hrs; conditions: RXF 393, 48 h; in short: as §2
[22] = system: HCC 2998; assay: Growth inhibition of human HCC2998 cells after 48 hrs; conditions: HCC 2998, 48 h; in short: as §2
[23] = system: DU-145; assay: Growth inhibition of human DU145 cells after 48 hrs; conditions: DU-145, 48 h; in short: as §2
[24] = system: PC-3; assay: Growth inhibition of human PC3 cells after 48 hrs; conditions: PC-3, 48 h; in short: as §2
[25] = system: HT-29; assay: Growth inhibition of human HT29 cells after 48 hrs; conditions: HT-29, 48 h; in short: as §2
[26] = Growth inhibition of human HS578T cells after 48 hrs; conditions: Hs-578T; in short: as §2
[27] = system: SNB-75; assay: Growth inhibition of human SNB75 cells after 48 hrs; conditions: SNB-75, 48 h; in short: as §1
[28] = system: TK-10; assay: Growth inhibition of human TK10 cells after 48 hrs; conditions: TK-10, 48 h; in short: as §1
[29] = system: CCRF-CEM; assay: Growth inhibition of human CCRF-CEM cells after 48 hrs; in short: as §2
[30] = system: NCI-H460; assay: Growth inhibition of human NCI-H460 cells after 48 hrs; conditions: NCI-H460, 48 h; in short: as §2
[31] = system: SK-MEL-2; assay: Growth inhibition of human SK-MEL2 cells after 48 hrs; conditions: SK-MEL-2, 48 h; in short: as §2
[32] = system: SK-MEL-28; assay: Growth inhibition of human SK-MEL28 cells after 48 hrs; conditions: SK-MEL-28, 48 h; in short: as §2

Cn1c2ccccc2c2c(=O)n(CCCC(=O)NCCc3c[nH]cn3)c3c(-c4ccccc4)nnn3c21
GI50 [1]: 8.71 µM
LC50 [1]: 39.8 µM
TGI ([1]; read-out: pTGI (converted)): 18.6 µM
GI50 [2]: 9.12 µM
LC50 [2]: 32.4 µM
TGI ([2]; read-out: pTGI (converted)): 17 µM
GI50 [3]: 8.51 µM
LC50 [3]: 44.7 µM
TGI ([3]; read-out: pTGI (converted)): 19.5 µM
GI50 [4]: 9.55 µM
LC50 [4]: 36.3 µM
TGI ([4]; read-out: pTGI (converted)): 18.6 µM
GI50 [5]: 11 µM
LC50 (concentration killing 50% of cells) [5]: 38 µM
TGI ([5]; read-out: pTGI (converted)): 20.4 µM
GI50 [6]: > 50.1 µM
LC50 (concentration killing 50% of cells) [6]: > 50.1 µM
TGI ([6]; read-out: pTGI (converted)): > 50.1 µM
GI50 [7]: 9.77 µM
LC50 [7]: 31.6 µM
TGI ([7]; read-out: pTGI (converted)): 17.8 µM
GI50 [8]: 8.13 µM
LC50 [8]: 35.5 µM
TGI ([8]; read-out: pTGI (converted)): 17 µM
GI50 [9]: 10.2 µM
LC50 [9]: 33.9 µM
TGI ([9]; read-out: pTGI (converted)): 18.6 µM
GI50 [10]: 10 µM
LC50 [10]: > 50.1 µM
TGI ([10]; read-out: pTGI (converted)): 24 µM
GI50 [11]: 8.91 µM
LC50 [11]: > 50.1 µM
TGI ([11]; read-out: pTGI (converted)): 26.9 µM
GI50 [12]: 11.7 µM
LC50 [12]: 49 µM
TGI ([12]; read-out: pTGI (converted)): 24 µM
GI50 [13]: 10.2 µM
LC50 [13]: 41.7 µM
TGI ([13]; read-out: pTGI (converted)): 20.4 µM
GI50 [14]: 9.12 µM
LC50 [14]: 34.7 µM
TGI ([14]; read-out: pTGI (converted)): 17.8 µM
GI50 [15]: 12.9 µM
LC50 (lethal concentration, 50% cell kill) [15]: > 50.1 µM
TGI ([15]; read-out: pTGI (converted)): 30.2 µM
GI50 [16]: 3.98 µM
LC50 [16]: > 50.1 µM
TGI ([16]; read-out: pTGI (converted)): 21.4 µM
GI50 [17]: 8.32 µM
LC50 [17]: 31.6 µM
TGI ([17]; read-out: pTGI (converted)): 16.2 µM
GI50 [18]: 9.33 µM
LC50 (concentration killing 50% of cells) [18]: 37.2 µM
TGI ([18]; read-out: pTGI (converted)): 18.6 µM
GI50 [19]: 9.77 µM
LC50 [19]: 33.1 µM
TGI ([19]; read-out: pTGI (converted)): 17.8 µM
GI50 [20]: 7.59 µM
CC50 ([20]; read-out: Log LC50 (the source's name) (converted)): 30.9 µM
TGI ([20]; read-out: pTGI (converted)): 15.1 µM
GI50 [21]: 7.41 µM
LC50 [21]: 44.7 µM
TGI ([21]; read-out: pTGI (converted)): 18.2 µM
GI50 [22]: 9.55 µM
LC50 [22]: 40.7 µM
TGI ([22]; read-out: pTGI (converted)): 20 µM
GI50 [23]: 6.92 µM
LC50 [23]: 27.5 µM
TGI ([23]; read-out: pTGI (converted)): 13.8 µM
GI50 [24]: 8.91 µM
LC50 [24]: 44.7 µM
TGI ([24]; read-out: pTGI (converted)): 20 µM
GI50 [25]: 8.51 µM
LC50 (concentration killing 50% of cells) [25]: 37.2 µM
TGI ([25]; read-out: pTGI (converted)): 17.8 µM
GI50 [26]: 10.5 µM
LC50 (50% lethal concentration) [26]: 49 µM
TGI ([26]; read-out: pTGI (converted)): 22.4 µM
GI50 [27]: 10.5 µM
LC50 [27]: 33.1 µM
TGI ([27]; read-out: pTGI (converted)): 18.6 µM
GI50 [28]: 4.79 µM
LC50 [28]: 26.9 µM
TGI ([28]; read-out: pTGI (converted)): 11.5 µM
GI50 [29]: 1.51 µM
LC50 [29]: > 50.1 µM
TGI ([29]; read-out: pTGI (converted)): > 50.1 µM
GI50 [30]: 11 µM
LC50 [30]: > 50.1 µM
TGI ([30]; read-out: pTGI (converted)): 24.5 µM
GI50 [31]: 10.2 µM
LC50 [31]: 42.7 µM
TGI ([31]; read-out: pTGI (converted)): 20.9 µM
GI50 [32]: 8.91 µM
LC50 [32]: 32.4 µM
TGI ([32]; read-out: pTGI (converted)): 17 µM
